# Measurements from ChEMBL document CHEMBL3525944, “Nonlinear pharmacokinetics of 5-methoxy-N,N-dimethyltryptamine in mice” (Drug Metab Dispos, 2011).
# Columns and labels:
# [1] = Half life in wild-type FVB/N mouse at 2 mg/kg, iv by LC-MS/MS analysis; format: ADME, organism-based; set-up: dose 2 mg/kg, route intravenous; conditions: in vivo
# How it was run: (§1)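 Male 8-week FVB/N wild-type or CYP2D6-humanized mice (25-30 g) given 5-MeO-DMT oxalate in saline i.v. at 5 µL/g body weight. Serum collected 0-180 min, N = 3 per time point, proteins precipitated with ice-cold acetonitrile containing internal standard, LC-MS/MS. Noncompartmental analysis of composite mean data; t1/2 = 0.693/terminal slope; Vss = CL×AUMC/AUC, CL = dose/AUC0→∞.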
# [2] = Tmax in CYP2D6-humanized transgenic FVB/N mouse at 20 mg/kg, ip by LC-MS/MS analysis; format: ADME, organism-based; set-up: dose 20 mg/kg, route intraperitoneal; conditions: in vivo
# How it was run: (§2)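 Male 8-week FVB/N wild-type or CYP2D6-humanized mice given 5-MeO-DMT oxalate in saline i.p. at 10 µL/g body weight. Serum sampled 0-180 min, N = 4 per time point, processed by acetonitrile protein precipitation with internal standard, quantified by LC-MS/MS. Tmax taken as observed from composite mean serum concentration-time data.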
# [3] = Clearance in CYP2D6-humanized transgenic FVB/N mouse at 20 mg/kg, iv by LC-MS/MS analysis; format: ADME, organism-based; set-up: dose 20 mg/kg, route intravenous; conditions: in vivo
# Mus musculus [4] = test: Dose normalized AUC (0 to infinity) in CYP2D6-humanized transgenic FVB/N mouse at 2 mg/kg, ip by LC-MS/MS analysis; format: ADME, organism-based; set-up: dose 2 mg/kg, route intraperitoneal; conditions: in vivo
# [5] = Bioavailability in CYP2D6-humanized transgenic FVB/N mouse at 20 mg/kg, ip by LC-MS/MS analysis; format: ADME, organism-based; conditions: in vivo
# [6] = Clearance in wild-type FVB/N mouse at 20 mg/kg, iv by LC-MS/MS analysis; format: ADME, organism-based; set-up: dose 20 mg/kg, route intravenous; conditions: in vivo
# [7] = Cmax in wild-type FVB/N mouse at 2 mg/kg, ip by LC-MS/MS analysis; format: ADME, organism-based; set-up: dose 2 mg/kg, route intraperitoneal; conditions: in vivo
# [8] = Clearance in CYP2D6-humanized transgenic FVB/N mouse at 2 mg/kg, iv by LC-MS/MS analysis; format: ADME, organism-based; set-up: dose 2 mg/kg, route intravenous; conditions: in vivo
# Serum = test: Drug recovery in CYP2D6-humanized transgenic FVB/N mouse serum by LC-MS/MS analysis; format: ADME, cell-free
# [9] = Ratio of drug level in brain to serum in wild-type FVB/N mouse at 20 mg/kg, ip by LC-MS/MS analysis; format: ADME, organism-based; set-up: dose 20 mg/kg, route intraperitoneal
# How it was run: (§3)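 Mice dosed i.p. with 5-MeO-DMT in saline and killed at 20, 30 or 60 min. Brain homogenized in ice-cold saline and extracted liquid-liquid; serum processed by acetonitrile precipitation. Both quantified by LC-MS/MS (brain range 4.1-3000 nM). Ratio is brain over serum concentration at the same time point.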
# [10] = Bioavailability in CYP2D6-humanized transgenic FVB/N mouse at 2 mg/kg, ip by LC-MS/MS analysis; format: ADME, organism-based; conditions: in vivo
# [11] = Ratio of drug level in brain to serum in CYP2D6-humanized transgenic FVB/N mouse at 20 mg/kg, ip by LC-MS/MS analysis; format: ADME, organism-based; set-up: dose 20 mg/kg, route intraperitoneal; how it was run: as §3
# Mus musculus [12] = test: AUC (0 to infinity) in wild-type FVB/N mouse at 2 mg/kg, iv by LC-MS/MS analysis; format: ADME, organism-based, Plasma; set-up: time infinity, dose 2 mg/kg, route intravenous; conditions: in vivo
# [13] = Volume of distribution at steady state in wild-type FVB/N mouse at 20 mg/kg, iv by LC-MS/MS analysis; format: ADME, organism-based; set-up: dose 20 mg/kg, route intravenous; conditions: in vivo, read-out: Vdss; how it was run: as §1
# [14] = Tmax in wild-type FVB/N mouse at 10 mg/kg, ip by LC-MS/MS analysis; format: ADME, organism-based; set-up: dose 10 mg/kg, route intraperitoneal; conditions: in vivo; how it was run: as §2
# Mus musculus [15] = test: AUC (0 to infinity) in wild-type FVB/N mouse at 10 mg/kg, ip by LC-MS/MS analysis; format: ADME, organism-based, Plasma; set-up: time infinity, dose 10 mg/kg, route intraperitoneal; conditions: in vivo
# [16] = Half life in CYP2D6-humanized transgenic FVB/N mouse at 20 mg/kg, iv by LC-MS/MS analysis; format: ADME, organism-based; set-up: dose 20 mg/kg, route intravenous; conditions: in vivo
# [17] = Cmax in wild-type FVB/N mouse at 10 mg/kg, ip by LC-MS/MS analysis; format: ADME, organism-based; set-up: dose 10 mg/kg, route intraperitoneal; conditions: in vivo
# Mus musculus [18] = test: AUC (0 to infinity) in CYP2D6-humanized transgenic FVB/N mouse at 20 mg/kg, ip by LC-MS/MS analysis; format: ADME, organism-based, Plasma; set-up: time infinity, dose 20 mg/kg, route intraperitoneal; conditions: in vivo
# [19] = Cmax in CYP2D6-humanized transgenic FVB/N mouse at 2 mg/kg, ip by LC-MS/MS analysis; format: ADME, organism-based; set-up: dose 2 mg/kg, route intraperitoneal; conditions: in vivo
# Mus musculus [20] = test: AUC (0 to infinity) in wild-type FVB/N mouse at 20 mg/kg, iv by LC-MS/MS analysis; format: ADME, organism-based, Plasma; set-up: time infinity, dose 20 mg/kg, route intravenous; conditions: in vivo
# [21] = Ratio of drug level in brain to serum in CYP2D6-humanized transgenic FVB/N mouse at 10 mg/kg, ip by LC-MS/MS analysis; format: ADME, organism-based; set-up: dose 10 mg/kg, route intraperitoneal; how it was run: as §3
# [22] = Tmax in CYP2D6-humanized transgenic FVB/N mouse at 2 mg/kg, ip by LC-MS/MS analysis; format: ADME, organism-based; set-up: dose 2 mg/kg, route intraperitoneal; conditions: in vivo; how it was run: as §2
# [23] = Half life in wild-type FVB/N mouse at 20 mg/kg, iv by LC-MS/MS analysis; format: ADME, organism-based; set-up: dose 20 mg/kg, route intravenous; conditions: in vivo; how it was run: as §1
# Brain [24] = test: Stability in wild-type FVB/N mouse brain at -80 degC; format: ADME
# How it was run: (§4)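 Pilot test of 5-MeO-DMT in mouse brain homogenate (ice-cold saline) stored at -80°C over one year, quantified by LC-MS/MS after liquid-liquid extraction.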
# [25] = Clearance in wild-type FVB/N mouse at 2 mg/kg, iv by LC-MS/MS analysis; format: ADME, organism-based; set-up: dose 2 mg/kg, route intravenous; conditions: in vivo
# [26] = Volume of distribution at steady state in CYP2D6-humanized transgenic FVB/N mouse at 2 mg/kg, iv by LC-MS/MS analysis; format: ADME, organism-based; set-up: dose 2 mg/kg, route intravenous; conditions: in vivo, read-out: Vdss; how it was run: as §1
# [27] = Cmax in CYP2D6-humanized transgenic FVB/N mouse at 10 mg/kg, ip by LC-MS/MS analysis; format: ADME, organism-based; set-up: dose 10 mg/kg, route intraperitoneal; conditions: in vivo
# [28] = Tmax in CYP2D6-humanized transgenic FVB/N mouse at 10 mg/kg, ip by LC-MS/MS analysis; format: ADME, organism-based; set-up: dose 10 mg/kg, route intraperitoneal; conditions: in vivo; how it was run: as §2
# Mus musculus [29] = test: Dose normalized AUC (0 to infinity) in CYP2D6-humanized transgenic FVB/N mouse at 20 mg/kg, iv by LC-MS/MS analysis; format: ADME, organism-based; set-up: dose 20 mg/kg, route intravenous; conditions: in vivo
# Brain [30] = test: Stability in CYP2D6-humanized transgenic FVB/N mouse brain at -80 degC; format: ADME; how it was run: as §4
# [31] = Bioavailability in wild-type FVB/N mouse at 10 mg/kg, ip by LC-MS/MS analysis; format: ADME, organism-based; conditions: in vivo
# [32] = Cmax in CYP2D6-humanized transgenic FVB/N mouse at 20 mg/kg, ip by LC-MS/MS analysis; format: ADME, organism-based; set-up: dose 20 mg/kg, route intraperitoneal; conditions: in vivo
# Mus musculus [33] = test: AUC (0 to infinity) in wild-type FVB/N mouse at 2 mg/kg, ip by LC-MS/MS analysis; format: ADME, organism-based, Plasma; set-up: time infinity, dose 2 mg/kg, route intraperitoneal; conditions: in vivo
# [34] = Volume of distribution at steady state in wild-type FVB/N mouse at 10 mg/kg, iv by LC-MS/MS analysis; format: ADME, organism-based; set-up: dose 10 mg/kg, route intravenous; conditions: in vivo, read-out: Vdss; how it was run: as §1
# [35] = Toxicity in mouse; format: organism-based; conditions: in vivo
smiles,measurement,setting,value
COc1ccc2[nH]cc(CCN(C)C)c2c1.O=C(O)C(=O)O,half-life,[1],9.2 min
same,Tmax,[2],5 min
same,clearance,[3],110 mL/min/kg
same,AUC/dose,Mus musculus [4],2.28 kg·min/L
same,bioavailability,[5],65.6%
same,clearance,[6],100 mL/min/kg
same,Cmax,[7],1310 nM
same,clearance,[8],190 mL/min/kg
same,Drug recovery,Serum,62%
same,Kp,[9],2.7
same,bioavailability,[10],42.5%
same,Kp,[11],3.2
same,AUC,Mus musculus [12],47.6 µmol·min/L
same,Vd,[13],1.84 L/kg
same,Tmax,[14],5 min
same,AUC,Mus musculus [15],231 µmol·min/L
same,half-life,[16],12 min
same,Cmax,[17],7 µM
same,AUC,Mus musculus [18],569 µmol·min/L
same,Cmax,[19],1010 nM
same,AUC,Mus musculus [20],920 µmol·min/L
same,Kp,[21],1.2
same,Tmax,[22],3 min
same,half-life,[23],15 min
same,Stability,Brain [24],> 1 yr
same,clearance,[25],190 mL/min/kg
same,Vd,[26],2.55 L/kg
same,Cmax,[27],8.93 µM
same,Tmax,[28],5 min
same,AUC/dose,Mus musculus [29],9.45 kg·min/L
same,Stability,Brain [30],> 1 yr
same,bioavailability,[31],47.3%
same,Cmax,[32],18.3 µM
same,AUC,Mus musculus [33],24.9 µmol·min/L
same,Vd,[34],2.08 L/kg
same,LD50,[35],48 mg/kg
